# Screens as filed in PubChem BioAssay.
# In the library only some 2.4% were active in any assay of this set; here they are far more common.
# NR2E3 ag-1 – NR2E3 (human) agonism; GST-NR2E3/biotin-RetCOR TR-FRET, 1536-well; AID 2300; Q9Y5X4; inhibition of corepressor binding, % at 4.78 µM; 320,000 tested, 0.12% active;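 active = percent inhibition above the cutoff of mean plus 3 SD of all tested compounds, set per screening campaign, cut at about 20% in these data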;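 note: 0% = DMSO wells and 100% = biotin wells as full block of FRET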
# Target sequence (Q9Y5X4 whole entry, looked up): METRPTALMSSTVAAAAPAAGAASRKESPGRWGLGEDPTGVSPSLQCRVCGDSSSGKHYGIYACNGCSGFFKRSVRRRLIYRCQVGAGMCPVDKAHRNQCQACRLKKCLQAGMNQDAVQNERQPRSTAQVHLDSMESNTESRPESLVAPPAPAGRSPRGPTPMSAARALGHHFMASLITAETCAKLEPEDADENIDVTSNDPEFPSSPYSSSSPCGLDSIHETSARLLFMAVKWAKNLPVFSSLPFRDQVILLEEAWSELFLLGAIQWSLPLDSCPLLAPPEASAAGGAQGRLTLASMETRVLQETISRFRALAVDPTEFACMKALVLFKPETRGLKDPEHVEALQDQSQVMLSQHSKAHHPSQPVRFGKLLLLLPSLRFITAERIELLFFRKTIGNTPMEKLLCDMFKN
#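 System: GST-NR2E3 and biotin-RetCOR proteins; probe or stimulus: 7 nM biotin-RetCOR; doses: compound at 4.8 µM, single dose; schedule: Compound–protein incubation for 5 h at 4 °C; detection: time-resolved FRET; read-out: percent inhibition; controls: biotin wells as high control, 0.6% DMSO wells as low control; format: 1536-well plates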
# 697 NFkB inh – lowers PMA/ionomycin-induced NF-kB signal in 697 B cells | 697 B-cell NF-kB luciferase reporter, 16 h | inhibition, % at 4 µM | 330,000 tested, 0.33% active; in the data active = inhibition above about 35%
# aDG glyco act – alpha-DG glycosylation activation | 360,000 tested, 0.22% active | Pro5-aDG cells, alpha-DG glycosylation AlphaScreen (IIH6); 0% Pro5, 100% B10-LARGE cell signal | activation, % at 10 µM;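 active = activation of at least 8% versus controls, or a plate z-score of at least 8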;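 note: Pro5 are CHO cells carrying HIG-tagged alpha-DG that lacks glycosylation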
# NR2E3 ag-2 – human photoreceptor-specific nuclear receptor agonism. Q9Y5X4. CHO-S Gal4-NCOR/VP16-NR2E3 two-hybrid, luciferase. inhibition of corepressor binding, % at 3.98 µM. 360,000 tested, 0.35% active. AID 602229;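 active = inhibition above the mean of all tested compounds plus 3 SD, cut at about 70% in these data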;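 note: 0% = DMSO with NR2E3 transfected cells and 100% = cells lacking NR2E3 construct; higher means lower luciferase signal from less NR2E3 corepressor binding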
# Jurkat NFkB inh – lowers PMA/ionomycin-induced NF-kB signal in Jurkat cells. inhibition, % at 4 µM. 330,000 tested, 0.53% active. PMA/ionomycin-induced NF-kB luciferase reporter, luminescence; in the data active = inhibition above about 50%
# MPTP inh – inhibitors of mitochondrial permeability transition pore; isolated mouse mitochondria, Ca2+ swelling absorbance, 30 min; inhibition, % at 10 µM; 360,000 tested, 1.4% active;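 active = inhibition of 50% or more, scaled per plate between neutral and stimulator controls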;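 note: 0% = DMSO wells given calcium and 100% = 1 mM EGTA wells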
# MPTP counter – Rhodamine 123 counter-screen of mitochondrial pore hits; shares compounds with MPTP inh; isolated mitochondria, membrane potential, Rhodamine 123 fluorescence; inhibition, % at 10 µM; 5,000 tested, 78% active; AID 624504; in the data active = inhibition above about 22%;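 note: 0% = DMSO vehicle and 100% = positive control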
# MPTP swell DR – dose response confirmation of mitochondrial permeability transition pore inhibitors | shares compounds with MPTP inh | isolated mitochondria swelling, absorbance | AID 651561 | IC50, µM | 780 tested, 58% active; in the data active = IC50 below about 20 µM
# MPTP cs DR – counter-screen for mitochondrial permeability transition pore inhibitors, dose response; shares compounds with MPTP inh; isolated mitochondria counterscreen, fluorescence read-out; IC50, µM; 780 tested, 49% active; AID 651564; in the data active = IC50 below about 80 µM
# Active calls of the source: *; nt = not tested or not shown; ! = not confirmed by another sample.
SMILES,NR2E3 ag-1,697 NFkB inh,aDG glyco act,NR2E3 ag-2,Jurkat NFkB inh,MPTP inh,MPTP counter,others
O=C(Nc1ccnn1C1CCN(Cc2ccc(CO)o2)CC1)c1ccc2c(c1)OCO2,-1,20,0,-9,-3,-1,nt,
Cc1cccc(C)c1NS(=O)(=O)c1ccc(NC(=O)c2ccc(Cl)c([N+](=O)[O-])c2)cc1,3,1,0,13,-3,74*,81*,
O=C(COC(=O)/C=C/c1ccc(C(F)(F)F)cc1)NCC1CCCCC1,-3,7,0,-8,15,-1,nt,
CCS(=O)(=O)c1nc(S(=O)(=O)c2ccc(Cl)cc2)c(NCCOC)s1,0,30,0,13,-1,1,nt,
Cc1ccc(C(=O)N/N=C(/CC(=O)c2cccs2)C(F)(F)F)cc1,-3,-45,0,-79,-9,55*,82*,
COc1ccc(NS(=O)(=O)c2cccc(C(=O)N/N=C(\C)c3cccnc3)c2)cc1,nt,17,0,-10,-4,-2,nt,
Fc1ccc(/C=C\c2nccc3c2[nH]c2ccccc23)cc1,4,-18,1,-68,-35,87*,80*,
O=C(Nc1ccccc1C(=O)N1CCN(Cc2ccccc2)CC1)c1ccc(F)cc1,1,-16,0,-15,-11,-1,nt,
Cc1ccc(C(=O)NC2CCc3ccccc3C2=O)cc1 (stereo unspecified),2,-104,0,-69,-107,6,nt,
CN(Cc1cc(Cl)cc(Cl)c1)CC(C(=O)c1ccccc1)c1ccccc1 (stereo unspecified),nt,nt,1,12,nt,1,nt,
Cc1ccc(NC(=O)COC(=O)C2(c3ccc(Cl)cc3)CCCC2)cc1,-3,-38,1,27,-1,78*,82*,
COCCOc1ccc(C(F)(F)F)cc1NC(=O)c1ccc(C)cc1,1,-3,0,-3,-27,58*,-6,MPTP swell DR=15*;MPTP cs DR=>80
CCn1ccnc1CN(C)Cc1cn(-c2ccc(C)cc2)nc1-c1cccc(C)c1,1,6,0,4,-4,51*,-9,MPTP swell DR=>100;MPTP cs DR=46*
CCCCCCCCCCCCCCCC[n+]1ccccc1,nt,nt,1,4,nt,53*!,107*,
Cc1ccsc1C1Nc2ccccc2-c2nc3ccccc3n21 (stereo unspecified),1,-75,1,-93,-35,0,nt,
CC12CCC(C(=O)N/N=C/c3ccc(O)cc3O)(OC1=O)C2(C)C (stereo unspecified),2,-6,0,-8,19,-1,nt,
Cc1nc2ccccn2c1C(=O)NNS(=O)(=O)c1ccc(C(C)(C)C)cc1,3,-21,3,-5,7,76*,72*,
CN(C)CCOc1ccc(C(C)(C)c2ccccc2)cc1,-5,5,0,-16,11,2,nt,
O=[N+]([O-])c1ccc(Nc2ccccc2)c2nonc12,-3,0,0,9,-4,6,nt,
S=C(NCc1ccc(Cl)cc1Cl)Nc1ccccc1,-1,10,0,11,4,95*,95*,
CC(C)(C)c1ccc(NC(=O)Nc2ccc3ccccc3n2)cc1,3,3,0,8,2,1,nt,
CCOC(=O)c1ccc(S(=O)(=O)N2CCN(S(=O)(=O)CC)CC2)cc1,2,-40,1,-3,-21,60*,-1,MPTP swell DR=>100;MPTP cs DR=>80
CC(C)(C)c1ccc(Cn2c(=N)n(CC(O)c3ccco3)c3ccccc32)cc1 (stereo unspecified),2,-13,-1,3,18,56*,21*,
O=C(Nc1ccc(N2CCCCC2)cc1)c1ccccc1,0,-182,0,-152,-112,0,nt,
COc1ccc(NC(=S)NC(NC(=O)c2cccc(Cl)c2)C(Cl)(Cl)Cl)c([N+](=O)[O-])c1 (stereo unspecified),0,2,0,-3,-12,92*,51*,
SMILES,NR2E3 ag-1,697 NFkB inh,aDG glyco act,NR2E3 ag-2,Jurkat NFkB inh,MPTP inh,MPTP counter,others
CC1CCCC(NC(=O)CN2CCN(S(=O)(=O)c3ccc(Br)s3)CC2)C1C (stereo unspecified),nt,5,0,14,1,0,nt,
Cc1ccc(S(=O)(=O)O/N=C2\CCCc3ccccc32)cc1,-1,-2,0,-15,-12,0,nt,
Cc1nnc(SCC(=O)Nc2ccc(-c3nc4ccccc4s3)cc2)s1,4,nt,0,-145,nt,16,nt,
O=C(NCc1ccc(Cl)cc1)c1n[nH]c([N+](=O)[O-])c1Cl,3,-9,0,-108,10,76*,91*,
Cc1ccc(Nc2cc(C)nc(NCc3ccccc3)n2)cc1,3,-17,0,12,27,56*,45*,
Cc1cc(N2CCN(c3ccccc3)CC2)nc(NCc2ccccc2)n1,-2,-70,2,3,6,65*,21*,
O=C(CN1CCC(NC(=O)c2ccccc2Cl)CC1)NCc1ccccc1,8,5,0,-10,17,-1,nt,
Cc1ccccc1C(=O)N(Cc1cccs1)C1CCS(=O)(=O)C1 (stereo unspecified),2,12,0,-31,17,-1,nt,
CC(C)(Cc1ccccc1)/[N+]([O-])=C\c1ccccc1,1,18,0,-2,9,-1,nt,
Cc1nc([N+](=O)[O-])c(Sc2nc3ccccc3[nH]2)n1Cc1ccccc1,-2,-17,0,-13,13,1,nt,
CC(=O)NS(=O)(=O)c1ccc(NC(=O)c2cccc(OCc3c(C)noc3C)c2)cc1,6,23,0,-9,2,1,nt,
O=c1cc(-c2ccc([N+](=O)[O-])cc2)nc2cc(-c3ccc(F)cc3)[nH]n12,0,13,0,-40,0,89*,-10,MPTP swell DR=>100;MPTP cs DR=28*
Cc1ccc(C)c(N/C(N)=N/c2nc(C)cc(C)n2)c1,-2,-29,1,28,4,1,nt,
CN1CCN(/N=C/c2ccc(-c3ccccc3)cc2)CC1,-3,-74,1,-62,-90,70*,-11,
CCCC(=O)NC(NC(=S)Nc1ccc(N=Nc2ccccc2)cc1)C(Cl)(Cl)Cl (stereo unspecified),-2,-40,2,-38,4,103*,62*,
COC(=O)c1cnc(Oc2ccc(NC(=O)NC(=O)c3c(F)cccc3F)cc2)cc1C(F)(F)F,-1,1,0,-14,41,4,nt,
CN(C)c1nc(N)c(C#N)c(C#N)c1C#N,nt,nt,1,-2,nt,0,nt,
CCOC(=O)c1c(C)[nH]c(N=Nc2ccccc2)c1C,-1,-80,0,-104,-97,1,nt,
